From ChEMBL document CHEMBL1122089, “Synthesis and biological activity of some very hydrophobic superagonist analogues of luteinizing hormone-releasing hormone” (1982)

What was measured:
Rattus norvegicus [1] = species: Rattus norvegicus; assay: Suppression of estrus cyclicity in rat.; type: functional
Method in brief: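 Adult female Sprague-Dawley rats (~160 g), groups of 10, 14:10 light/dark, food and water ad libitum. Compound in 0.1% BSA-saline vehicle given sc twice daily (0800, 1630 h), 0.1 or 0.2 mL/injection, 14 consecutive days; at least four doses at 2-fold dilutions; vehicle and positive controls. Daily vaginal lavage; percent of rats in persistent diestrus from day 4 plotted against log dose; ED50 in µg/injection.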

Rattus norvegicus [2] = species: Rattus norvegicus; assay: Suppression of estrus cyclicity in rat relative to [D-Trp6, ProNHEt9].; type: functional

Compound | ED50 (Rattus norvegicus [1]) | Potency (Rattus norvegicus [2])
CCNC(=O)[C@@H]1CCCN1C(=O)[C@H](CCCN=C(N)N)NC(=O)[C@H](CC(C)C)N(C)C(=O)[C@@H](Cc1ccc2ccccc2c1)NC(=O)[C@H](Cc1ccc(O)cc1)NC(=O)[C@H](CO)NC(=O)[C@H](Cc1c[nH]c2ccccc12)NC(=O)[C@H](Cc1c[nH]cn1)NC(=O)[C@@H]1CCC(=O)N1 | 0.12 µg | 1.8
CCNC(=O)[C@@H]1CCCN1C(=O)[C@H](CCCN=C(N)N)NC(=O)[C@H](CC(C)C)NC(=O)[C@@H](Cc1ccc2ccccc2c1)NC(=O)[C@H](Cc1ccc(O)cc1)NC(=O)[C@H](CO)NC(=O)[C@H](Cc1cccc2ccccc12)NC(=O)[C@H](Cc1c[nH]cn1)NC(=O)[C@@H]1CCC(=O)N1 | 0.16 µg | 0.9
CCNC(=O)[C@@H]1CCCN1C(=O)[C@H](CCCN=C(N)N)NC(=O)[C@H](CC(C)C)NC(=O)[C@@H](CC(c1ccccc1)c1ccccc1)NC(=O)[C@H](Cc1ccc(O)cc1)NC(=O)[C@H](CO)NC(=O)[C@H](Cc1c[nH]c2ccccc12)NC(=O)[C@H](Cc1c[nH]cn1)NC(=O)[C@@H]1CCC(=O)N1 | 0.11 µg | 0.9
Cc1cc(C)c(C[C@@H](NC(=O)[C@H](Cc2ccc(O)cc2)NC(=O)[C@H](CO)NC(=O)[C@H](Cc2c[nH]c3ccccc23)NC(=O)[C@H](Cc2c[nH]cn2)NC(=O)[C@@H]2CCC(=O)N2)C(=O)N(C)[C@@H](CC(C)C)C(=O)N[C@@H](CCCN=C(N)N)C(=O)N2CCC[C@H]2C(=O)NCC(N)=O)c(C)c1 |  | 1.1
CCNC(=O)[C@@H]1CCCN1C(=O)[C@H](CCCN=C(N)N)NC(=O)[C@H](CC(C)C)NC(=O)[C@@H](Cc1ccc2ccccc2c1)NC(=O)[C@H](Cc1ccc(O)cc1)NC(=O)[C@H](CO)NC(=O)[C@H](Cc1c[nH]c2ccccc12)NC(=O)[C@H](Cc1c[nH]cn1)NC(=O)[C@@H]1CCC(=O)N1 | 0.22 µg | 0.9
CCNC(=O)[C@@H]1CCCN1C(=O)[C@H](CCCN=C(N)N)NC(=O)[C@H](CC(C)C)NC(=O)[C@@H](Cc1c[nH]c2ccccc12)NC(=O)[C@H](Cc1ccc(O)cc1)NC(=O)[C@H](CO)NC(=O)[C@H](Cc1c[nH]c2ccccc12)NC(=O)[C@H](Cc1c[nH]cn1)NC(=O)[C@@H]1CCC(=O)N1 | 0.14 µg | 1
CC(C)C[C@H](NC(=O)[C@@H](Cc1c2ccccc2cc2ccccc12)NC(=O)[C@H](Cc1ccc(O)cc1)NC(=O)[C@H](CO)NC(=O)[C@H](Cc1c[nH]c2ccccc12)NC(=O)[C@H](Cc1c[nH]cn1)NC(=O)[C@@H]1CCC(=O)N1)C(=O)N[C@@H](CCCN=C(N)N)C(=O)N1CCC[C@H]1C(=O)NCC(N)=O | 0.27 µg | 0.5
CC(C)C[C@H](NC(=O)[C@@H](Cc1ccc(-c2ccccc2)cc1)NC(=O)[C@H](Cc1ccc(O)cc1)NC(=O)[C@H](CO)NC(=O)[C@H](Cc1c[nH]c2ccccc12)NC(=O)[C@H](Cc1c[nH]cn1)NC(=O)[C@@H]1CCC(=O)N1)C(=O)N[C@@H](CCCN=C(N)N)C(=O)N1CCC[C@H]1C(=O)NCC(N)=O |  | 1.4
CC(C)C[C@H](NC(=O)[C@@H](Cc1ccc2ccccc2c1Br)NC(=O)[C@H](Cc1ccc(O)cc1)NC(=O)[C@H](CO)NC(=O)[C@H](Cc1c[nH]c2ccccc12)NC(=O)[C@H](Cc1c[nH]cn1)NC(=O)[C@@H]1CCC(=O)N1)C(=O)N[C@@H](CCCN=C(N)N)C(=O)N1CCC[C@H]1C(=O)NCC(N)=O | 0.15 µg | 1
COc1cc(C[C@@H](NC(=O)[C@H](Cc2ccc(O)cc2)NC(=O)[C@H](CO)NC(=O)[C@H](Cc2c[nH]c3ccccc23)NC(=O)[C@H](Cc2c[nH]cn2)NC(=O)[C@@H]2CCC(=O)N2)C(=O)N[C@@H](CC(C)C)C(=O)N[C@@H](CCCN=C(N)N)C(=O)N2CCC[C@H]2C(=O)NCC(N)=O)cc(OC)c1OC | 0.09 µg | 1.4
CC(C)C[C@H](NC(=O)[C@@H](CC1CCCCC1)NC(=O)[C@H](Cc1ccc(O)cc1)NC(=O)[C@H](CO)NC(=O)[C@H](Cc1c[nH]c2ccccc12)NC(=O)[C@H](Cc1c[nH]cn1)NC(=O)[C@@H]1CCC(=O)N1)C(=O)N[C@@H](CCCN=C(N)N)C(=O)N1CCC[C@H]1C(=O)NCC(N)=O | 0.3 µg | 0.5
CC(C)C[C@H](NC(=O)[C@@H](Cc1ccc(C(F)(F)F)cc1)NC(=O)[C@H](Cc1ccc(O)cc1)NC(=O)[C@H](CO)NC(=O)[C@H](Cc1c[nH]c2ccccc12)NC(=O)[C@H](Cc1c[nH]cn1)NC(=O)[C@@H]1CCC(=O)N1)C(=O)N[C@@H](CCCN=C(N)N)C(=O)N1CCC[C@H]1C(=O)NCC(N)=O | 0.11 µg | 1.4
CC(C)C[C@H](NC(=O)[C@@H](Cc1c(F)c(F)c(F)c(F)c1F)NC(=O)[C@H](Cc1ccc(O)cc1)NC(=O)[C@H](CO)NC(=O)[C@H](Cc1c[nH]c2ccccc12)NC(=O)[C@H](Cc1c[nH]cn1)NC(=O)[C@@H]1CCC(=O)N1)C(=O)N[C@@H](CCCN=C(N)N)C(=O)N1CCC[C@H]1C(=O)NCC(N)=O | 0.12 µg | 1.2
Cc1cc(C)c(C[C@@H](NC(=O)[C@H](Cc2ccc(O)cc2)NC(=O)[C@H](CO)NC(=O)[C@H](Cc2c[nH]c3ccccc23)NC(=O)[C@H](Cc2c[nH]cn2)NC(=O)[C@@H]2CCC(=O)N2)C(=O)N[C@@H](CC(C)C)C(=O)N[C@@H](CCCN=C(N)N)C(=O)N2CCC[C@H]2C(=O)NCC(N)=O)c(C)c1 | 0.07 µg | 2
CC(C)C[C@H](NC(=O)[C@@H](Cc1ccc2ccccc2c1)NC(=O)[C@H](Cc1ccc(O)cc1)NC(=O)[C@H](CO)NC(=O)[C@H](Cc1c[nH]c2ccccc12)NC(=O)[C@H](Cc1c[nH]cn1)NC(=O)[C@@H]1CCC(=O)N1)C(=O)N[C@@H](CCCN=C(N)N)C(=O)N1CCC[C@H]1C(=O)NCC(N)=O | 0.07 µg | 1.9
